Measurements: ChEMBL document CHEMBL4602725 (J Med Chem, 2020)

Assays:
Homo sapiens [1] = organism: Homo sapiens; experiment: Selectivity index, ratio of IC50 for inhibition of human recombinant HDAC7 to IC50 for inhibition of human recombinant HDAC1
Outline: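 HDAC7 arm: 5 ng/mL recombinant human HDAC7 pre-incubated 15 min with inhibitor, then Ac-Leu-Gly-Lys(trifluoroAc)-AMC (20 µM) for 60 min at 37°C. Developer was trypsin with 10 μM SAHA, 15 min; fluorescence 350/460 nm. HDAC1 was run with 30 min pre-incubation, 12 µM Ac-Leu-Gly-Lys(Ac)-AMC, 90 min. Ratio of the HDAC7 IC50 to the HDAC1 IC50.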

Histone deacetylase 1 = Histone deacetylase 1 (Homo sapiens, UniProt Q13547); experiment: Inhibition of human recombinant HDAC1 pre-incubated for 30 mins before Ac-Leu- Gly-Lys(Ac)-AMC substrate addition and measured after 90 mins by fluorescence based assay
Histone deacetylase 7 = target: T1, Histone deacetylase 7 (Homo sapiens, UniProt Q8WUI4); experiment: Inhibition of human recombinant HDAC7 pre-incubated for 15 mins before Ac-Leu-Gly-Lys(trifluroAc)-AMC substrate addition and measured after 60 mins by fluorescence based assay
T1 sequence (Q8WUI4 whole entry): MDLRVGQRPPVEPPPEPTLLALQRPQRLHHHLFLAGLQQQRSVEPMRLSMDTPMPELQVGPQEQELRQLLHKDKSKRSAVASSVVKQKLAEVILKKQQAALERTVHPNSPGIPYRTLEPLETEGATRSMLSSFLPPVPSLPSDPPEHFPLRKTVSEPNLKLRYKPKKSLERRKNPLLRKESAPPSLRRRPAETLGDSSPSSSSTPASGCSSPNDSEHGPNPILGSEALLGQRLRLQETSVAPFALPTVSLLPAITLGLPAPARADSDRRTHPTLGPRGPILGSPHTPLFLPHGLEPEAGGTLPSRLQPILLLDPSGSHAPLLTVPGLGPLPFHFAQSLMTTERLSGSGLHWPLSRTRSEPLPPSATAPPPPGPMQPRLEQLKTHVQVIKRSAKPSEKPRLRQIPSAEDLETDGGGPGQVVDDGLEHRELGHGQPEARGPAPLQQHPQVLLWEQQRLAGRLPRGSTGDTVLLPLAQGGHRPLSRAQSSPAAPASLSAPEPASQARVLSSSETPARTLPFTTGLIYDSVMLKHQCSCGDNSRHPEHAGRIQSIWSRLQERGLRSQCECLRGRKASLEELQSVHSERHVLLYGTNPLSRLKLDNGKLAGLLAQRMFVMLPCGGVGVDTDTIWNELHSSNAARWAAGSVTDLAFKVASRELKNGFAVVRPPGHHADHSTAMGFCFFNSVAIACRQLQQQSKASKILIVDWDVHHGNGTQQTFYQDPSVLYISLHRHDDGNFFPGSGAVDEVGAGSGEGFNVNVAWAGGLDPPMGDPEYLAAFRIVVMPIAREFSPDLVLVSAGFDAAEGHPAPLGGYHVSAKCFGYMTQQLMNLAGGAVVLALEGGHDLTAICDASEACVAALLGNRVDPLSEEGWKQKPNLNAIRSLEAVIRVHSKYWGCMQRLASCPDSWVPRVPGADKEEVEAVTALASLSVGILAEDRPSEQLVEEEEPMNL

Homo sapiens [2] = organism: Homo sapiens; experiment: Selectivity index, ratio of IC50 for inhibition of human recombinant HDAC8 to IC50 for inhibition of human recombinant HDAC1
Histone deacetylase 3 = Histone deacetylase 3 (Homo sapiens, UniProt O15379); experiment: Inhibition of human recombinant HDAC3 pre-incubated for 30 mins before Ac-Leu- Gly-Lys(Ac)-AMC substrate addition and measured after 90 mins by fluorescence based assay
Histone deacetylase 2 = Histone deacetylase 2 (Homo sapiens, UniProt Q92769); experiment: Inhibition of human recombinant HDAC2 pre-incubated for 30 mins before Ac-Leu- Gly-Lys(Ac)-AMC substrate addition and measured after 90 mins by fluorescence based assay
Homo sapiens [3] = organism: Homo sapiens; experiment: Selectivity index, ratio of IC50 for inhibition of human recombinant HDAC3 to IC50 for inhibition of human recombinant HDAC1
Histone deacetylase 8 = target: T2, Histone deacetylase 8 (Homo sapiens, UniProt Q9BY41); experiment: Inhibition of human recombinant HDAC8 pre-incubated for 30 mins before Ac-Leu- Gly-Lys(Ac)-AMC substrate addition and measured after 90 mins by fluorescence based assay
T2 sequence (Q9BY41 whole entry): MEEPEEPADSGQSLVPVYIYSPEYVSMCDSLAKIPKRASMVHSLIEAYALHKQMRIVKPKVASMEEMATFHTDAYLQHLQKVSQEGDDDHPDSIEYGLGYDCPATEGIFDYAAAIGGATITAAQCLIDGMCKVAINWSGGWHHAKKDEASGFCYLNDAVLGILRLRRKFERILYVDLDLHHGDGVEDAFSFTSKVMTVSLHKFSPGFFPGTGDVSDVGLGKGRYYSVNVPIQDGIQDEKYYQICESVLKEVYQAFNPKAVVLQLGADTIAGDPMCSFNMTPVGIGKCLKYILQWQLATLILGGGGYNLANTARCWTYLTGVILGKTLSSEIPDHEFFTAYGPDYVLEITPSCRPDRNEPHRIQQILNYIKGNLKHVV

Homo sapiens [4] = organism: Homo sapiens; experiment: Selectivity index, ratio of IC50 for inhibition of human recombinant HDAC2 to IC50 for inhibition of human recombinant HDAC1

Chain of Histone deacetylase 2 (Q92769 whole entry): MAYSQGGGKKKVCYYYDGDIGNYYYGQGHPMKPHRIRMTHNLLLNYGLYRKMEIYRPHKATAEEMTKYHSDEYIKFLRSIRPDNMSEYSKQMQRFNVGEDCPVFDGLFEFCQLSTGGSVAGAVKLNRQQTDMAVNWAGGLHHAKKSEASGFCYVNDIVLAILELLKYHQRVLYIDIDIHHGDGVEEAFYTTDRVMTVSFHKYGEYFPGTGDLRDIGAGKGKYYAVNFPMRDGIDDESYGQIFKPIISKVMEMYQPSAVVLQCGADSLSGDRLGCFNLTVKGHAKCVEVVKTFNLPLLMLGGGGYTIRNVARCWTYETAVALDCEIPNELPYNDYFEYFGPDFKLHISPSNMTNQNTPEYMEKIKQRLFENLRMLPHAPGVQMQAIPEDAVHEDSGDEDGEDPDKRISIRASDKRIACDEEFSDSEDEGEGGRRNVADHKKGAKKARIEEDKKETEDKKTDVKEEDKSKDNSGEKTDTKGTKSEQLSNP
Chain of Histone deacetylase 1 (Q13547 whole entry): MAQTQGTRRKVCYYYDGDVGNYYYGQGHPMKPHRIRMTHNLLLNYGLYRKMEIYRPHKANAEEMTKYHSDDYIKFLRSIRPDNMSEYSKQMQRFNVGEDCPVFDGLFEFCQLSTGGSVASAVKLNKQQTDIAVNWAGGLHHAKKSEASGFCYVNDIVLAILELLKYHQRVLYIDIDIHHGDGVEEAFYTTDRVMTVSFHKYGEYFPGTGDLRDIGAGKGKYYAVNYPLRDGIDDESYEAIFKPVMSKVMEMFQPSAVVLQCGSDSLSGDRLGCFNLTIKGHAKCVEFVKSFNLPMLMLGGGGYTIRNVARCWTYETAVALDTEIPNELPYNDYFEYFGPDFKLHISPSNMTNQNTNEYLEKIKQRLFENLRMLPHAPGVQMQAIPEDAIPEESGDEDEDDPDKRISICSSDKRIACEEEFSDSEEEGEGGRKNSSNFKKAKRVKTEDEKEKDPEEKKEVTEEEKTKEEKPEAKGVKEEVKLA
Chain of Histone deacetylase 3 (O15379 whole entry): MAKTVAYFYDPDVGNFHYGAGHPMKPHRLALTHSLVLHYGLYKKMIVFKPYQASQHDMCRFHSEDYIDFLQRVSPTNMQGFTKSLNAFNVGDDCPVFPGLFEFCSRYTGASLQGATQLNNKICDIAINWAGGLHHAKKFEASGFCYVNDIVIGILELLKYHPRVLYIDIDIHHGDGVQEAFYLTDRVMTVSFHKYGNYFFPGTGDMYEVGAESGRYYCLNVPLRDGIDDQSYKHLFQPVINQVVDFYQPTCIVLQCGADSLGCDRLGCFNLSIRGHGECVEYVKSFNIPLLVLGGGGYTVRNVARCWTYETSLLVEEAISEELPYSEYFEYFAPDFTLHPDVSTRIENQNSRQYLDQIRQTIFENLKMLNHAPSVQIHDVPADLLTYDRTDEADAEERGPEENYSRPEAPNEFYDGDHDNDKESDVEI

Question: Which Ratio IC50 (Homo sapiens [1]) does the source give for `CN(C)c1ccc(C2(C(=O)Nc3ccc(C(=O)NO)cc3)CCCC2)cc1` here?
Answer: Its Ratio IC50 is 140 to 600.

Question: And the IC50 (Histone deacetylase 1)?
Answer: The IC50 was 4 nM.

Question: And the IC50 (Histone deacetylase 7)?
Answer: The IC50 was 2500 nM.

Question: And the Ratio IC50 (Homo sapiens [2])?
Answer: Its Ratio IC50 is 14 to 61.

Question: And the IC50 (Histone deacetylase 3)?
Answer: The IC50 was 9 nM.

Question: And the IC50 (Histone deacetylase 2)?
Answer: The IC50 was 49 nM.

Question: And the Ratio IC50 (Homo sapiens [3])?
Answer: The Ratio IC50 was 2 to 3.

Question: What about the IC50 (Histone deacetylase 8) of the same compound?
Answer: The IC50 was 89 nM.

Question: And the Ratio IC50 (Homo sapiens [4])?
Answer: Its Ratio IC50 is 5 to 12.
